Results from ChEMBL document CHEMBL1137722, “Synthesis and pharmacological evaluation of a novel series of 5-(substituted)aryl-3-(3-coumarinyl)-1-phenyl-2-pyrazolines as novel anti-inflammatory and analgesic agents” (Eur J Med Chem, 2009).

Columns and labels:
Rattus norvegicus [1] = assay: Antiinflammatory activity in albino rat acute inflammatory model assessed as inhibition of carrageenan-induced paw edema at 200 mg/kg, po dosed 1 hr before carrageenan challenge measured after 2 hrs relative to control; type: functional
Summary of the method: (§1)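 Male albino rats (170–220 g), fasted at least 12 h with water available, groups of six. Oral dosing with 0.5% sodium CMC vehicle control. One hour later, 0.05 ml of 1% carrageenan was injected subplantar into the left hind paw. Paw volume was measured by digital plethysmometer at 0, 2 and 4 h. % inhibition = [1 − treated/control edema volume] × 100, n=6.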

Rattus norvegicus [2] = assay: Antipyretic activity in yeast-induced pyrexia albino rat model assessed as mean rectal temperature at 200 mg/kg, po administered 30 mins after 18 hrs of yeast challenge measured after 1 hr postdosing (Rvb=39.4 degC); type: functional
Rattus norvegicus [3] = assay: Antiinflammatory activity in albino rat acute inflammatory model assessed as inhibition of carrageenan-induced paw edema at 200 mg/kg, po dosed 1 hr before carrageenan challenge measured after 4 hrs relative to control; type: functional; summary of the method: as §1
Rattus norvegicus [4] = assay: Antipyretic activity in yeast-induced pyrexia albino rat model assessed as mean rectal temperature at 200 mg/kg, po administered 30 mins after 18 hrs of yeast challenge measured after 3 hrs postdosing (Rvb=38.9 degC); type: functional
Rattus norvegicus [5] = assay: Antipyretic activity in yeast-induced pyrexia albino rat model assessed as temperature index measured by sum of mean rectal temperature changes from 0 to 5 hrs at 200 mg/kg, po administered 30 mins after 18 hrs of yeast challenge (Rvb=39.4 degreeC); type: functional
Rattus norvegicus [6] = assay: Antipyretic activity in yeast-induced pyrexia albino rat model assessed as mean rectal temperature at 200 mg/kg, po administered 30 mins after 18 hrs of yeast challenge measured after 4 hrs postdosing (Rvb=38.7 degC); type: functional
Rattus norvegicus [7] = assay: Antiinflammatory activity in albino rat chronic arthritis model assessed as inhibition of Freund's adjuvant-induced paw edema at 200 mg/kg, po administered on day 16 to 19 post Freund's adjuvant challenge measured on day 19 relative to control; type: functional
Summary of the method: (§2)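 Male albino rats (150–230 g) received 0.1 ml heat-killed M. tuberculosis (Freund's complete adjuvant) into the left hind footpad on day 1. Rats with developed arthritis on day 15 were split into groups of six. Dosing was oral, days 16–19, with 1 ml 0.5% sodium CMC as control. Paw volume, body weight and secondary lesions were recorded daily. % inhibition was calculated from day 15, n=6.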

Rattus norvegicus [8] = assay: Antipyretic activity in yeast-induced pyrexia albino rat model assessed as mean rectal temperature at 200 mg/kg, po administered 30 mins after 18 hrs of yeast challenge measured after 5 hrs postdosing (Rvb=38.2 degC); type: functional
Rattus norvegicus [9] = assay: Antipyretic activity in yeast-induced pyrexia albino rat model assessed as mean rectal temperature at 200 mg/kg, po administered 30 mins after 18 hrs of yeast challenge measured after 2 hrs postdosing (Rvb=39.2 degC); type: functional
[10] = Acute toxicity in po dosed albino mouse assessed as maximum tolerated dose; type: organism-based; conditions: in vivo
Summary of the method: (§3)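 Albino mice of either sex (20–25 g), 12 groups of six, fasted 24 h with water available. Given oral doses rising through 10, 20, 100, 200, 1000 and 2000 mg/kg. Watched continuously for 3 h for behavioural, neurological and autonomic signs, then every 30 min for the next 3 h, then up to 24 h or until death. Guideline: OECD.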

Mus musculus [11] = assay: Analgesic activity in albino mouse assessed as protection against glacial acetic acid-induced writhing response at 200 mg/kg, po pretreated 0.5 hrs before glacial acetic acid challenge measured for 15 mins; type: functional
Summary of the method: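 Albino mice of either sex (20–25 g). Mice were pre-screened the day before for writhing, and only responders were used. Compound was given orally as a suspension in 0.5% sodium CMC 30 min before glacial acetic acid challenge. Stretching episodes were counted for 15 min. Results are the group mean, n=6, with % protection against control.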

Rattus norvegicus [12] = assay: Gastrointestinal toxicity in starved albino rat stress model assessed as ulcer index at 200 mg/kg, po after 7 hrs; type: organism-based; set-up: dose 200 mg/kg, route oral; conditions: in vivo
Summary of the method: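 Albino rats of either sex, 170–250 g, six per group, starved 48 h with water ad libitum. Dosed orally as a suspension in 0.5% sodium CMC, test compounds at 200 mg/kg b.w. Killed 7 h later. Stomach opened along the greater curvature and everted. Ulcer index from lesion counts in five size classes, ranging from pinpoint to >4 mm diameter.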

Mus musculus [13] = assay: Acute toxicity in albino mouse assessed as mortality up to 2000 mg/kg, po after 24 hrs; type: organism-based; set-up: dose 2000 mg/kg, route oral; conditions: in vivo; summary of the method: as §3
Mus musculus [14] = assay: Acute toxicity in albino mouse assessed as behavioral response up to 2000 mg/kg, po after 24 hrs; type: organism-based; set-up: dose 2000 mg/kg, route oral; conditions: in vivo; summary of the method: as §3
Rattus norvegicus [15] = assay: Antipyretic activity in yeast-induced pyrexia albino rat model assessed as mean rectal temperature at 135 mg/kg, po administered 30 mins after 18 hrs of yeast challenge measured after 5 hrs postdosing (Rvb=38.2 degC); type: functional
Rattus norvegicus [16] = assay: Antipyretic activity in yeast-induced pyrexia albino rat model assessed as mean rectal temperature at 135 mg/kg, po administered 30 mins after 18 hrs of yeast challenge measured after 3 hrs postdosing (Rvb=38.9 degC); type: functional
Rattus norvegicus [17] = assay: Antipyretic activity in yeast-induced pyrexia albino rat model assessed as mean rectal temperature at 135 mg/kg, po administered 30 mins after 18 hrs of yeast challenge measured after 1 hr postdosing (Rvb=39.4 degreeC); type: functional
Rattus norvegicus [18] = assay: Antipyretic activity in yeast-induced pyrexia albino rat model assessed as temperature index measured by sum of mean rectal temperature changes from 0 to 5 hrs at 135 mg/kg, po administered 30 mins after 18 hrs of yeast challenge (Rvb=39.0 degC); type: functional
Rattus norvegicus [19] = assay: Antipyretic activity in yeast-induced pyrexia albino rat model assessed as mean rectal temperature at 135 mg/kg, po administered 30 mins after 18 hrs of yeast challenge measured after 4 hrs postdosing (Rvb=38.7 degC); type: functional
Rattus norvegicus [20] = assay: Antipyretic activity in yeast-induced pyrexia albino rat model assessed as mean rectal temperature at 135 mg/kg, po administered 30 mins after 18 hrs of yeast challenge measured after 2 hrs postdosing (Rvb=39.2 degC); type: functional
Rattus norvegicus [21] = assay: Antiinflammatory activity in albino rat acute inflammatory model assessed as inhibition of carrageenan-induced paw edema at 13.5 mg/kg, po dosed 1 hr before carrageenan challenge measured after 2 hrs relative to control; type: functional; summary of the method: as §1
Rattus norvegicus [22] = assay: Antiinflammatory activity in albino rat acute inflammatory model assessed as inhibition of carrageenan-induced paw edema at 13.5 mg/kg, po dosed 1 hr before carrageenan challenge measured after 4 hrs relative to control; type: functional; summary of the method: as §1
Rattus norvegicus [23] = assay: Antiinflammatory activity in albino rat chronic arthritis model assessed as inhibition of Freund's adjuvant-induced paw edema at 13.5 mg/kg, po administered on day 16 to 19 post Freund's adjuvant challenge measured on day 19 relative to control; type: functional; summary of the method: as §2
Rattus norvegicus [24] = assay: Antipyretic activity in yeast-induced pyrexia albino rat model assessed as temperature index measured by sum of mean rectal temperature changes from 0 to 5 hrs at 200 mg/kg, po administered 30 mins after 18 hrs of yeast challenge (Rvb=39.3 degC); type: functional
Rattus norvegicus [25] = assay: Antipyretic activity in yeast-induced pyrexia albino rat model assessed as temperature index measured by sum of mean rectal temperature changes from 0 to 5 hrs at 200 mg/kg, po administered 30 mins after 18 hrs of yeast challenge (Rvb=39.2 degC); type: functional

## O=c1oc2ccccc2cc1C1=NN(c2ccccc2)[C@@H](c2ccc(F)cc2)C1
Rattus norvegicus [1]
  inhibition in vivo at 200 mg/kg: 44.9%
Rattus norvegicus [2]
  Activity: 39.2 °C
Rattus norvegicus [3]
  inhibition in vivo at 200 mg/kg: 66.7%
Rattus norvegicus [4]
  Activity: 37.9 °C
Rattus norvegicus [5]
  Activity: -6.6 °C
Rattus norvegicus [6]
  Activity: 37.7 °C
Rattus norvegicus [7]
  inhibition in vivo at 200 mg/kg: 40.5%
Rattus norvegicus [8]
  Activity: 37.1 °C
Rattus norvegicus [9]
  Activity: 38.3 °C
[10]
  MTD: 2000 mg/kg
Mus musculus [11]
  Activity: 55%
Rattus norvegicus [12]
  UI: 1.66
Mus musculus [13]
  Activity: Non-toxic

## Cc1ccc([C@H]2CC(c3cc4ccccc4oc3=O)=NN2c2ccccc2)cc1
Rattus norvegicus [1]
  inhibition in vivo at 200 mg/kg: 30.1%
Rattus norvegicus [3]
  inhibition in vivo at 200 mg/kg: 38%
Mus musculus [14]
  Activity: Toxic
Mus musculus [13]
  Activity: Non-toxic

## O=c1oc2ccccc2cc1C1=NN(c2ccccc2)[C@@H](c2cccc([N+](=O)[O-])c2)C1
Rattus norvegicus [1]
  inhibition in vivo at 200 mg/kg: 26.1%
Rattus norvegicus [3]
  inhibition in vivo at 200 mg/kg: 31.2%
Mus musculus [14]
  Activity: Toxic
Mus musculus [13]
  Activity: Non-toxic

## CC(=O)Nc1ccc(O)cc1 [ACETAMINOPHEN]
Rattus norvegicus [15]
  Activity: 37 °C
Rattus norvegicus [16]
  Activity: 37.6 °C
Rattus norvegicus [17]
  Activity: 38.4 °C
Rattus norvegicus [18]
  Activity: -6.7 °C
Rattus norvegicus [19]
  Activity: 37.3 °C
Rattus norvegicus [20]
  Activity: 38 °C

## O=C(O)Cc1ccccc1Nc1c(Cl)cccc1Cl [DICLOFENAC]
Rattus norvegicus [21]
  inhibition in vivo at 13.5 mg/kg: 63.7%
Rattus norvegicus [22]
  inhibition in vivo at 13.5 mg/kg: 78.7%
Rattus norvegicus [23]
  inhibition in vivo at 13.5 mg/kg: 53%

## O=c1oc2ccccc2cc1C1=NN(c2ccccc2)[C@@H](c2ccc(Cl)cc2)C1
Rattus norvegicus [1]
  inhibition in vivo at 200 mg/kg: 39.2%
Rattus norvegicus [2]
  Activity: 39.1 °C
Rattus norvegicus [3]
  inhibition in vivo at 200 mg/kg: 64.7%
Rattus norvegicus [4]
  Activity: 38.5 °C
Rattus norvegicus [6]
  Activity: 38.1 °C
Rattus norvegicus [24]
  Activity: -3.9 °C
Rattus norvegicus [7]
  inhibition in vivo at 200 mg/kg: 39.1%
Rattus norvegicus [8]
  Activity: 38 °C
Rattus norvegicus [9]
  Activity: 38.9 °C
[10]
  MTD: 2000 mg/kg
Mus musculus [11]
  Activity: 41%
Rattus norvegicus [12]
  UI: 2.33
Mus musculus [13]
  Activity: Non-toxic

## O=c1oc2ccccc2cc1C1=NN(c2ccccc2)[C@@H](c2ccccc2[N+](=O)[O-])C1
Rattus norvegicus [1]
  inhibition in vivo at 200 mg/kg: 24.7%
Rattus norvegicus [3]
  inhibition in vivo at 200 mg/kg: 26.6%
Mus musculus [14]
  Activity: Toxic
Mus musculus [13]
  Activity: Non-toxic

## O=c1oc2ccccc2cc1C1=NN(c2ccccc2)[C@@H](c2ccc(Cl)cc2Cl)C1
Rattus norvegicus [1]
  inhibition in vivo at 200 mg/kg: 56.7%
Rattus norvegicus [2]
  Activity: 38.9 °C
Rattus norvegicus [3]
  inhibition in vivo at 200 mg/kg: 67.5%
Rattus norvegicus [4]
  Activity: 38.1 °C
Rattus norvegicus [6]
  Activity: 37.8 °C
Rattus norvegicus [7]
  inhibition in vivo at 200 mg/kg: 45.4%
Rattus norvegicus [8]
  Activity: 37.2 °C
Rattus norvegicus [25]
  Activity: -5.4 °C
Rattus norvegicus [9]
  Activity: 38.6 °C
[10]
  MTD: 2000 mg/kg
Mus musculus [11]
  Activity: 59%
Rattus norvegicus [12]
  UI: 2.67
Mus musculus [13]
  Activity: Non-toxic
